In ChEMBL document CHEMBL4689842, “EUbOPEN Chemogenomics Library wave 1” (2021):

Tested on: U2OS
Experiment: Multiplex assay against U2OS
Assay type: toxicity, cell-based
Settings: human
Summary of the method: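 Live cells were stained at seeding with Hoechst33342, BioTracker Green Microtubule Cytoskeleton Dye, MitoTracker Red and Annexin V Alexa Fluor 680, then imaged on a CQ1 microscope at 37°C and 5% CO2 after compound addition. CellPathfinder machine-learning gating split cells into Hoechst high-intensity objects or normal cells. Normal cells were split into healthy, pyknosed or fragmented nuclei, and pyknosed cells into mitotic or apoptotic. Tubulin, mitochondrial-mass and membrane-permeability phenotypes are per cents of healthy-nucleus cells.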

[1] = 12 h, 1 µM, compound concentration 1 uM, replicate 1
[2] = 12 h, 1 µM, compound concentration 1 uM, replicate 2
[3] = 12 h, 10 µM, compound concentration 10 uM, replicate 1
[4] = 12 h, 10 µM, compound concentration 10 uM, replicate 2
[5] = 24 h, 1 µM, compound concentration 1 uM, replicate 1
[6] = 24 h, 1 µM, compound concentration 1 uM, replicate 2
[7] = 24 h, 10 µM, compound concentration 10 uM, replicate 1
[8] = 24 h, 10 µM, compound concentration 10 uM, replicate 2
[9] = 48 h, 1 µM, compound concentration 1 uM, replicate 1
[10] = 48 h, 1 µM, compound concentration 1 uM, replicate 2
[11] = 48 h, 10 µM, compound concentration 10 uM, replicate 1
[12] = 48 h, 10 µM, compound concentration 10 uM, replicate 2

SMILES: COc1cc2ncn(-c3cc(OCc4ccccc4C(F)(F)F)c(C(N)=O)s3)c2cc1OC [GW843682X]
- Population Apoptotic (%) [1]: 54%
- Population Fragmented Nuclei (%) [1]: 15%
- Population Healthy Nuclei (%) [1]: 78%
- Population Hoechst High Intensity Objects (%) [1]: 7%
- Population Membrane Permeable-Phenotype (%) [1]: 12%
- Population Mitochondria Different-Phenotype (%) [1]: 17%
- Population Mitotic Cells (%) [1]: 45%
- Population Normal (%) [1]: 92%
- Population Pyknosed Nuclei (%) [1]: 6%
- Population Tubulin-Different-Phenotype (%) [1]: 28%
- Total Cell Count [1]: 170
- Population Apoptotic (%) [2]: 50%
- Population Fragmented Nuclei (%) [2]: 9%
- Population Healthy Nuclei (%) [2]: 80%
- Population Hoechst High Intensity Objects (%) [2]: 10%
- Population Mitochondria Different-Phenotype (%) [2]: 10%
- Population Mitotic Cells (%) [2]: 50%
- Population Normal (%) [2]: 89%
- Population Pyknosed Nuclei (%) [2]: 9%
- Population Tubulin-Different-Phenotype (%) [2]: 20%
- Total Cell Count [2]: 83
- Population Apoptotic (%) [3]: 54%
- Population Fragmented Nuclei (%) [3]: 12%
- Population Healthy Nuclei (%) [3]: 71%
- Population Hoechst High Intensity Objects (%) [3]: 13%
- Population Membrane Permeable-Phenotype (%) [3]: 28%
- Population Mitochondria Different-Phenotype (%) [3]: 83%
- Population Mitotic Cells (%) [3]: 45%
- Population Normal (%) [3]: 86%
- Population Pyknosed Nuclei (%) [3]: 15%
- Population Tubulin-Different-Phenotype (%) [3]: 97%
- Total Cell Count [3]: 185
- Population Apoptotic (%) [4]: 50%
- Population Fragmented Nuclei (%) [4]: 13%
- Population Healthy Nuclei (%) [4]: 75%
- Population Hoechst High Intensity Objects (%) [4]: 6%
- Population Membrane Permeable-Phenotype (%) [4]: 25%
- Population Mitochondria Different-Phenotype (%) [4]: 88%
- Population Mitotic Cells (%) [4]: 50%
- Population Normal (%) [4]: 93%
- Population Pyknosed Nuclei (%) [4]: 11%
- Population Tubulin-Different-Phenotype (%) [4]: 98%
- Total Cell Count [4]: 68
- Population Apoptotic (%) [5]: 62%
- Population Fragmented Nuclei (%) [5]: 14%
- Population Healthy Nuclei (%) [5]: 76%
- Population Hoechst High Intensity Objects (%) [5]: 3%
- Population Mitochondria Different-Phenotype (%) [5]: 22%
- Population Mitotic Cells (%) [5]: 37%
- Population Normal (%) [5]: 96%
- Population Pyknosed Nuclei (%) [5]: 8%
- Population Tubulin-Different-Phenotype (%) [5]: 20%
- Total Cell Count [5]: 166
- Population Apoptotic (%) [6]: 55%
- Population Fragmented Nuclei (%) [6]: 11%
- Population Healthy Nuclei (%) [6]: 74%
- Population Hoechst High Intensity Objects (%) [6]: 5%
- Population Membrane Permeable-Phenotype (%) [6]: 10%
- Population Mitochondria Different-Phenotype (%) [6]: 19%
- Population Mitotic Cells (%) [6]: 44%
- Population Normal (%) [6]: 94%
- Population Pyknosed Nuclei (%) [6]: 14%
- Population Tubulin-Different-Phenotype (%) [6]: 17%
- Total Cell Count [6]: 85
- Population Apoptotic (%) [7]: 51%
- Population Fragmented Nuclei (%) [7]: 14%
- Population Healthy Nuclei (%) [7]: 66%
- Population Hoechst High Intensity Objects (%) [7]: 9%
- Population Membrane Permeable-Phenotype (%) [7]: 42%
- Population Mitochondria Different-Phenotype (%) [7]: 90%
- Population Mitotic Cells (%) [7]: 48%
- Population Normal (%) [7]: 90%
- Population Pyknosed Nuclei (%) [7]: 18%
- Population Tubulin-Different-Phenotype (%) [7]: 98%
- Total Cell Count [7]: 190
- Population Apoptotic (%) [8]: 50%
- Population Fragmented Nuclei (%) [8]: 13%
- Population Healthy Nuclei (%) [8]: 69%
- Population Membrane Permeable-Phenotype (%) [8]: 41%
- Population Mitochondria Different-Phenotype (%) [8]: 91%
- Population Mitotic Cells (%) [8]: 50%
- Population Pyknosed Nuclei (%) [8]: 17%
- Population Tubulin-Different-Phenotype (%) [8]: 97%
- Total Cell Count [8]: 67
- Population Apoptotic (%) [9]: 71%
- Population Fragmented Nuclei (%) [9]: 16%
- Population Healthy Nuclei (%) [9]: 66%
- Population Hoechst High Intensity Objects (%) [9]: 8%
- Population Membrane Permeable-Phenotype (%) [9]: 16%
- Population Mitochondria Different-Phenotype (%) [9]: 33%
- Population Mitotic Cells (%) [9]: 28%
- Population Normal (%) [9]: 91%
- Population Pyknosed Nuclei (%) [9]: 16%
- Population Tubulin-Different-Phenotype (%) [9]: 18%
- Total Cell Count [9]: 160
- Population Apoptotic (%) [10]: 62%
- Population Fragmented Nuclei (%) [10]: 9%
- Population Healthy Nuclei (%) [10]: 79%
- Population Hoechst High Intensity Objects (%) [10]: 6%
- Population Membrane Permeable-Phenotype (%) [10]: 27%
- Population Mitochondria Different-Phenotype (%) [10]: 37%
- Population Mitotic Cells (%) [10]: 37%
- Population Normal (%) [10]: 93%
- Population Pyknosed Nuclei (%) [10]: 10%
- Population Tubulin-Different-Phenotype (%) [10]: 34%
- Total Cell Count [10]: 91
- Population Apoptotic (%) [11]: 78%
- Population Fragmented Nuclei (%) [11]: 17%
- Population Healthy Nuclei (%) [11]: 53%
- Population Hoechst High Intensity Objects (%) [11]: 9%
- Population Membrane Permeable-Phenotype (%) [11]: 71%
- Population Mitochondria Different-Phenotype (%) [11]: 93%
- Population Mitotic Cells (%) [11]: 21%
- Population Normal (%) [11]: 90%
- Population Pyknosed Nuclei (%) [11]: 29%
- Population Tubulin-Different-Phenotype (%) [11]: 97%
- Total Cell Count [11]: 187
- Population Apoptotic (%) [12]: 71%
- Population Fragmented Nuclei (%) [12]: 18%
- Population Healthy Nuclei (%) [12]: 62%
- Population Hoechst High Intensity Objects (%) [12]: 6%
- Population Membrane Permeable-Phenotype (%) [12]: 68%
- Population Mitochondria Different-Phenotype (%) [12]: 88%
- Population Mitotic Cells (%) [12]: 28%
- Population Normal (%) [12]: 93%
- Population Pyknosed Nuclei (%) [12]: 19%
- Total Cell Count [12]: 78
